Data taken from article PMC4168221 (Clinical Drug Investigation, 2014).
“Also recorded” adds a separate entry of the source.

Experiment: Safety: adverse events after single doses
Format: in vivo, human (Japanese patients with type 2 diabetes mellitus)
How it was run: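 Adverse events were recorded with intensity and relation to drug, then coded by system organ class and preferred term (MedDRA/J 15.0). Adverse drug reactions were events the investigator judged reasonably related. Also checked: laboratory tests, renal function, vital signs, body weight and 12-lead ECG. Patients were hospitalised and received single 100 and 200 mg oral doses in crossover.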

[1] = Moderate renal impairment, canagliflozin 200 mg (n = 12)
[2] = Normal renal function or mild renal impairment, canagliflozin 100 mg (n = 12)
[3] = Normal renal function or mild renal impairment, canagliflozin 200 mg (n = 12)
[4] = single doses of 100 and 200 mg, all patients

Structure (SMILES): Cc1ccc([C@@H]2O[C@H](CO)[C@@H](O)[C@H](O)[C@H]2O)cc1Cc1ccc(-c2ccc(F)cc2)s1 [Canagliflozin, canagliflozin]
- Pollakiuria: No. of subjects [1]: 0
- Protein urine present: Incidence [1]: 0.0%
- Protein urine present: No. of events [1]: 0
- Protein urine present: No. of subjects [1]: 0
- Adverse events Total: Incidence [2]: 16.7%
- Adverse events Total: No. of events [2]: 3
- Adverse events Total: No. of subjects [2]: 2
- Back pain: Incidence [2]: 8.3%
- Back pain: No. of events [2]: 1
- Back pain: No. of subjects [2]: 1
- Blood CPK increased: Incidence [2]: 0.0%
- Blood CPK increased: No. of events [2]: 0
- Blood CPK increased: No. of subjects [2]: 0
- Blood creatinine increased: Incidence [2]: 0.0%
- Blood creatinine increased: No. of events [2]: 0
- Blood creatinine increased: No. of subjects [2]: 0
- Blood glucose increased: Incidence [2]: 0.0%
- Blood glucose increased: No. of events [2]: 0
- Blood glucose increased: No. of subjects [2]: 0
- Constipation: Incidence [2]: 8.3%
- Constipation: No. of events [2]: 1
- Constipation: No. of subjects [2]: 1
- Diarrhea: Incidence [2]: 8.3%
- Diarrhea: No. of events [2]: 1
- Diarrhea: No. of subjects [2]: 1
- Nasopharyngitis: Incidence [2]: 0.0%
- Nasopharyngitis: No. of events [2]: 0
- Nasopharyngitis: No. of subjects [2]: 0
- Pollakiuria: Incidence [2]: 0.0%
- Pollakiuria: No. of events [2]: 0
- Pollakiuria: No. of subjects [2]: 0
- Protein urine present: Incidence [2]: 0.0%
- Protein urine present: No. of events [2]: 0
- Protein urine present: No. of subjects [2]: 0
- Adverse events Total: Incidence [3]: 25.0%
- Adverse events Total: No. of events [3]: 4
- Adverse events Total: No. of subjects [3]: 3
- Back pain: Incidence [3]: 0.0%
- Back pain: No. of events [3]: 0
- Back pain: No. of subjects [3]: 0
- Blood CPK increased: Incidence [3]: 8.3%
- Blood CPK increased: No. of events [3]: 1
- Blood CPK increased: No. of subjects [3]: 1
- Blood creatinine increased: Incidence [3]: 8.3%
- Blood creatinine increased: No. of events [3]: 1
- Blood creatinine increased: No. of subjects [3]: 1
- Blood glucose increased: Incidence [3]: 8.3%
- Blood glucose increased: No. of events [3]: 1
- Blood glucose increased: No. of subjects [3]: 1
- Constipation: Incidence [3]: 0.0%
- Constipation: No. of events [3]: 0
- Constipation: No. of subjects [3]: 0
- Diarrhea: Incidence [3]: 0.0%
- Diarrhea: No. of events [3]: 0
- Diarrhea: No. of subjects [3]: 0
- Nasopharyngitis: Incidence [3]: 8.3%
- Nasopharyngitis: No. of events [3]: 1
- Nasopharyngitis: No. of subjects [3]: 1
- Pollakiuria: Incidence [3]: 0.0%
- Pollakiuria: No. of events [3]: 0
- Pollakiuria: No. of subjects [3]: 0
- Protein urine present: Incidence [3]: 0.0%
- Protein urine present: No. of events [3]: 0
- Protein urine present: No. of subjects [3]: 0
- adverse events considered related to the study drug [4]: Only one case of pollakiuria and one of diarrhea were considered to be related to the study drug
- hypoglycemia [4]: no patient developed hypoglycemia; also recorded: None of the patients developed hypoglycemia; also recorded: no cases of hypoglycemia
